This is a sample that favours compounds with a hit; in the whole collection about 4.1% have one here.
DNA FID counter = counter-screen for HCV NS3 helicase inhibitors: DNA intercalator displacement; inhibition, % at 7.9 µM; DNA fluorescent intercalator displacement, fluorescence; 290,000 compounds, 0.17% hits; in the data active = inhibition above about 37%;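 note: 0% = vehicle and 100% = reference compound; higher means more ethidium bromide displaced from hairpin DNA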
MEKK2 mut-MEK5 = signal of MEK5 binding to mutant human MEKK2 PB1 domain; bead flow cytometry, Alexa488-MEK5 binding to MEKK2 mutant; percent response, % at 10 µM; 290,000 compounds, 0.35% hits; AID 1530; in the data active = percent response above about 24%, passing the limit was not always enough
MEKK3 PB1 HTS = modulators (inhibitors or enhancers) of MEK5 binding to human MEKK3 PB1 domain | Q99759 | bead-based flow cytometry, Alexa488-MEK5 binding to MEKK3; actives lie on both sides; 0 = blocked by unlabeled MEK5, 100 = vehicle | binding response (% of control), % at 10 µM | 290,000 compounds, 1.4% hits;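 active = binding response more than 3 SD above or below the average of its plate-row segment, actives on both sides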;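 note: Alexa488 bead fluorescence after subtracting the streptavidin-only scavenger bead signal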
Target sequence (Q99759 whole entry, looked up, the tested form may be a part): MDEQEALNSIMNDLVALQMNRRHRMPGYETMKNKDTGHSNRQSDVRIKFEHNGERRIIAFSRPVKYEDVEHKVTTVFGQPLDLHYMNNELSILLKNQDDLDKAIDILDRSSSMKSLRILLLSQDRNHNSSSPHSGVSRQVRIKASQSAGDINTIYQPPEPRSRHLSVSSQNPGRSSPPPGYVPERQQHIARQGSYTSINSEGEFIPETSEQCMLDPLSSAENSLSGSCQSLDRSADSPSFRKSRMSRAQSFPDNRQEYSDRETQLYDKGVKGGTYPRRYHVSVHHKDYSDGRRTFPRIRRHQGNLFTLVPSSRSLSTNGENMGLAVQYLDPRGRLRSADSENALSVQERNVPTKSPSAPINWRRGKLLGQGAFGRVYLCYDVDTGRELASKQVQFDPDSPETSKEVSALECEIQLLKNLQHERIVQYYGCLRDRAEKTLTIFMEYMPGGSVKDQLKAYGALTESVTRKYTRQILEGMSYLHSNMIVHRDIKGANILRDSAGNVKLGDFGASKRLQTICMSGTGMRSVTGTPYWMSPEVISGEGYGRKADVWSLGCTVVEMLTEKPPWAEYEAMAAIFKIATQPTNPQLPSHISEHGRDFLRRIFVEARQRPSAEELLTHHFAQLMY
T cruzi inh = blocks replication of Trypanosoma cruzi. T. cruzi beta-gal in NIH3T3, luminescence, 90 h. 300,000 compounds, 1.4% hits. inhibition, % (concentration not given with the values). AID 1885;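 active = mean inhibition across valid replicates above about 55%, limit read from the data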;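 note: signal also drops with host cell toxicity which is not excluded here; 0% = plate median of DMSO wells and 100% = zero luminescence signal; higher percent means less beta-gal luminescence so fewer parasites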
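Test system: β-gal T. cruzi (Tulahuen C4) inside NIH/3T3 cells / Quantity: 5,000 cells/well / Measured by: luminescence from GalScreen with 0.05% NP40, read after 60 min / Medium: DMEM plus 2% FBS / Measure: parasite load inhibition, % / Reagent: Tulahuen C4 trypomastigotes, 5000/well / Schedule: co-culture of at least 90 h after 3 h attachment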
MEKK2wt PB1 HTS = raises or lowers MEK5 binding to wildtype human MEKK2 PB1 domain. Q9Y2U5. bead flow cytometry, Alexa488-MEK5 binding to MEKK2 WT; actives lie on both sides. binding response (% of control), % at 10 µM. 290,000 compounds, 1.1% hits; in the data active = binding response below about 67% or above about 130%
NS3 helicase inh = HCV NS3 helicase inhibition. NS3 helicase DNA unwinding, Cy5 molecular beacon fluorescence. inhibition, % at 10.9 µM. AID 1800. 290,000 compounds, 0.56% hits;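 active = inhibition above the mean of all tested compounds plus 3 SD, set per campaign, cut at about 35% in these data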;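 note: 0% = DMSO wells and 100% = thioflavine S control wells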
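Measured by: Cy5 fluorescence, 0 and 60 min reads / Assay system: NS3 helicase fragment of HCV / Control set: low DMSO, high thioflavine S at 110 µM / Times: 1 h reaction at 25 °C, ATP-initiated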
MEKK2wt confirm = raises or lowers MEK5 binding to wildtype human MEKK2, retest; shares compounds with MEKK3 PB1 HTS; bead flow cytometry, Alexa488-MEK5 binding to MEKK2 WT; actives lie on both sides; binding response (% of control), % at 10 µM; 5,900 compounds, 2.4% hits; AID 1892; in the data active = binding response below about 16% or above about 210%; inactive = in between
MEKK2mut-MEK5 = signal of MEK5 binding to mutant human MEKK2, retest; 5,900 compounds, 2% hits; percent response, % at 10 µM; shares compounds with MEKK3 PB1 HTS; bead flow cytometry, Alexa488-MEK5 binding to MEKK2 mutant; in the data active = percent response mostly above about 71%, no sharp cut-off; inactive = mostly below about 38%;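 note: higher means compound restores mutant binding toward wildtype level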
MEKK3 confirm = MEKK3-MEK5 PB1 inhibition, single concentration confirmation; 5,900 compounds, 1.8% hits; binding response (% of control), % at 10 µM; bead flow cytometry, Alexa488-MEK5 binding to MEKK3; active compounds read low; shares compounds with MEKK3 PB1 HTS;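 active = binding response below 72% of control, or above a set upper limit, though filed actives all read lower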;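 note: 100% = DMSO only wells and 0% = binding blocked by excess unlabeled MEK5; lower values mean stronger disruption of MEK5 binding to MEKK3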
An asterisk follows results filed as active; nt = not tested or not shown; [ ] = another dose, or the depositor's remark.

SMILES	DNA FID counter	MEKK2 mut-MEK5	MEKK3 PB1 HTS	T cruzi inh	MEKK2wt PB1 HTS	NS3 helicase inh	MEKK2wt confirm	MEKK2mut-MEK5	MEKK3 confirm
COc1ccc(/C=C/C(=O)c2ccc3c4c(cccc24)CC3)cc1OC	-5	-2	95	-6	90	-4	nt	nt	nt
Cc1ccccc1S(=O)(=O)Cc1ccc(C(=O)NCCCN2CCN(C)CC2)o1	10	-2	101	-17	99	1	nt	nt	nt
Cc1cc2oc3ccc(NCCCN4CCOCC4)cc3c(=O)c2cc1C	nt	14	116	-6	144*	nt	136	20	111
COc1ccccc1CC1CC(=O)N(c2cccc(Cl)c2C)C1=O (stereo unspecified)	-9	-1	95	-8	94	3	nt	nt	nt
Cc1ccsc1/C=C(\C#N)C(=O)NCc1ccco1	-2	4	128*	-12	103	3	107	9	109
COc1ccc(S(=O)(=O)N2CCOCC2)cc1NC(=O)CN1CCN(C)CC1	nt	nt	nt	-3	nt	nt	nt	nt	nt
Cc1nnc(NC(=O)CSc2ccccc2N)s1	-6	3	101	-9	99	1	nt	nt	nt
Oc1ccc(Cl)cc1/C=C/c1ccc2cccc(O)c2n1	7	0	128*	21	119	12	94	-8	103
CC(NC(=O)CCc1ccccc1)c1cc2c(cc1Cl)OCCO2 (stereo unspecified)	-10	-4	92	3	93	-7	nt	nt	nt
O=C(Nc1cccc(F)c1)C1CCN(C(=O)c2ccc(Cl)cc2)CC1	-22	1	145*	-4	105	13	99	-6	97
CC(NCCCOc1cccc2ccccc12)c1ccccc1 (stereo unspecified)	34	18	107	43	175*	-73	156	26	110
Cc1nnc(SCC(=O)NC23CC4CC(CC(C4)C2)C3)s1	-5	-1	101	-14	98	7	nt	nt	nt
CC(=O)c1cccc(N(C(=O)c2ccco2)C(C(=O)NC2CCCC2)c2ccccc2F)c1 (stereo unspecified)	-30	9	101	19	99	5	nt	nt	nt
Nc1ccccc1Oc1ccc2ccccc2c1	-6	-2	101	-8	94	2	nt	nt	nt
CCN(Cc1ccccc1)S(=O)(=O)c1ccc(C(=O)N(CCCN(C)C)c2nc3cc4c(cc3s2)OCO4)cc1	35	39*	107	37	202*	-43	203	56	106
CCOc1cccc(C(=O)Nc2ccc(N3CCCC3)cc2)c1	8	9	107	14	144*	-43	113	5	104
Cc1c(C)n(C)c2ccc(C(=O)NCCCN3CCOCC3)cc12	6	6	99	-8	103	-21	nt	nt	nt
CCOC(=O)COc1ccccc1C(=O)c1cnn(-c2ccccc2)c1	-31	5	109	-12	105	2	nt	nt	nt
CN(C)c1ccc(/C=N/NC(=O)c2ccc(NC(=O)c3ccccc3)cc2)cc1	-19	-37	73*[inhibitor]	1	80	-22	99	0	99
O=C(OCCN=C1NS(=O)(=O)c2ccccc21)c1ccccc1	-2	7	122*	-13	127	-13	103	2	104
COC(=O)[C@@]12CCCCN1[C@H](c1ccc(-c3cccc(Cl)c3)c(OC)c1)[C@H]1C(=O)N(C)C(=O)[C@H]12	nt	nt	nt	-14	nt	nt	nt	nt	nt
CCCCn1cc(C(C)(C)C)c(C#N)c1NC(C)=O	-5	-13	46*[inhibitor]	-8	52*[inhibitor]	5	101	1	100
Cc1cccc(-n2cc(CN3CCN(Cc4nccn4C)CC3)c(-c3cccc(F)c3)n2)c1	22	34	106	35	153*	-44	138	19	107
CCC(=O)N1CCN(c2ccnc3cc(Cl)ccc23)CC1	-7	0	102	5	99	3	nt	nt	nt
CC(C)C(NC(=O)c1ccccc1)C(=O)N/N=C\c1ccco1 (stereo unspecified)	-8	-1	96	-2	100	-5	nt	nt	nt
SMILES	DNA FID counter	MEKK2 mut-MEK5	MEKK3 PB1 HTS	T cruzi inh	MEKK2wt PB1 HTS	NS3 helicase inh	MEKK2wt confirm	MEKK2mut-MEK5	MEKK3 confirm
CC(C)(C)NC(=O)NC(=O)COC(=O)Cc1coc2ccc3ccccc3c12	-31	1	143*	-15	112	-8	95	-3	97
O=c1cc(CSc2nc(NCc3ccccc3)c3ccccc3n2)nc2ccc(Cl)cn12	3	-2	75	-1	89	-11	nt	nt	nt
CCn1cc(CN2CCCC(C(=O)Nc3cccc(-c4cc5ccccc5[nH]4)c3)C2)c(C)n1 (stereo unspecified)	24	21	107	23	154*	-26	176	39	104
CC1(C)CC(=O)C2=C(C1)Nc1[nH]c(=S)[nH]c(=O)c1C2c1ccccc1 (stereo unspecified)	-26	-1	106	0	102	23	nt	nt	nt
CS(=O)(=O)N1CCC(C(=O)Nc2cccc(Cl)c2)CC1	-3	-43	95	-20	92	0	nt	nt	nt
Cc1ccc2nc(Cl)c(C3CC(c4ccco4)=NN3S(C)(=O)=O)cc2c1 (stereo unspecified)	-25	-31	72*[inhibitor]	0	84	8	104	-3	105
O=C(O)c1ccc(-c2sc(Nc3ccccc3)n[n+]2-c2ccccc2)cc1	-7	-4	99	-14	95	18	nt	nt	nt
C(=C\c1ccccc1)/C=N/Nc1nncc(-c2ccccc2)n1	-5	0	131*	-5	109	-2	100	-1	100
Cc1nn(CC(=O)OCCOc2ccc(Br)cc2)c(C)c1[N+](=O)[O-]	1	-4	50*[inhibitor]	-13	66	4	101	1	99
COc1cccc(CC2(CO)CCCN(Cc3cn(C)c4ccccc34)C2)c1 (stereo unspecified)	18	-4	97	65*	100	-27	nt	nt	nt
CCOc1ccc(C(=O)Nc2ccc(N3CCN(C)CC3)cc2)cc1Br	25	24*	100	33	129	-71	120	13	103
O=C(O)c1ccc(Cn2cc(/C=C\[N+](=O)[O-])c3ccccc32)o1	-10	10	107	2	104	26	nt	nt	nt
CN1CCN(c2nc3ccccn3c(=O)c2/C=C(\C#N)S(=O)(=O)c2ccc(Cl)cc2)CC1	-5	5	103	11	107	30	nt	nt	nt
Nc1c(C(=O)c2ccc(Cl)cc2)sc2nsc(SCCN3CCOCC3)c12	-13	-13	83	27	72	-6	nt	nt	nt
CCCCOC(=O)C[N+](C)(C)CCOC1CC2CCC1(C)C2(C)C (stereo unspecified)	23	1	119	50	110	-57	nt	nt	nt
CCc1nnc(NC(=O)CN2C(=O)/C(=C/c3cc(OC)c(OC)c(OC)c3)SC2=S)s1	-21	1	159*	-2	95	19	88	-5	100

Assay outcomes deposited in PubChem BioAssay by several laboratories.
